VLA-4 inh – inhibition in a human VLA-4 binding assay | VLA-4 expressing cells, ligand binding flow cytometry | P13612 | actives 0.2% (n = 330,000) | inhibition, % (about 7 µM as worked out from the volumes in the protocol) | AID 2557; in the data active = inhibition above about 50%
TAAR1 agonist – human TAAR1 agonism; Q96RJ0; CHO RD-HGA16 TAAR1, Fluo-8 calcium fluorescence; vehicle wells 0%, saturating PEA agonist 100%; activation, % at 3 µM; actives 0.99% (n = 360,000); AID 624467;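 active = activation above the mean activation of all test compounds in the run plus 3 SD, cut at about 38% in these data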
Target sequence (Q96RJ0 whole entry, looked up): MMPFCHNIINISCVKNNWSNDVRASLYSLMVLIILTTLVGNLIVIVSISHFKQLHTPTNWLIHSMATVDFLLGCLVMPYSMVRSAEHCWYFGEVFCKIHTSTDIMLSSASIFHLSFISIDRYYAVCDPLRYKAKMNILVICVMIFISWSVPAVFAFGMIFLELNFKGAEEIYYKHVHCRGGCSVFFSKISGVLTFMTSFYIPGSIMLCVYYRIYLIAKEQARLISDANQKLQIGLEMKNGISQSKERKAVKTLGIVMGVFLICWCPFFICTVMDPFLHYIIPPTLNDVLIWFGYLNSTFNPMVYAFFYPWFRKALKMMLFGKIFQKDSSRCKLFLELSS
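System: CHO-derived RD-HGA16 cells with stable Gα16 and human TAAR1. Times: 17-24 h plating, Fluo-8 75 min 37 °C, 30 min RT. Measured by: calcium-sensitive Fluo-8 signal, excitation 470-495, emission 515-575 nm. Read-out basis: % activation relative to PEA EC100 response. Control set: DMSO and PEA EC100. Repeats: no replicates (n 1).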
Platelet DG rel – platelet dense granule release activity | human platelet-rich plasma, SFLLRN dense granule ATP release, luminescence | inhibition, %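 (compounds screened at 7.5 µM in platelet-rich plasma)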 | actives 0.22% (n = 300,000) | AID 1663;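 active = mean replicate score, as percent of positive control, at or above 50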
Rce1 inhib – inhibitors of yeast Ras-converting enzyme; AID 2563; calls only; yeast membranes, quenched prenylated peptide cleavage fluorescence; Q03530; actives 0.27% (n = 290,000);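 active = fall in fluorescence gain of 50% or more versus controls, with final raw signal at or below 3038400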
Target sequence (Q03530 whole entry, looked up): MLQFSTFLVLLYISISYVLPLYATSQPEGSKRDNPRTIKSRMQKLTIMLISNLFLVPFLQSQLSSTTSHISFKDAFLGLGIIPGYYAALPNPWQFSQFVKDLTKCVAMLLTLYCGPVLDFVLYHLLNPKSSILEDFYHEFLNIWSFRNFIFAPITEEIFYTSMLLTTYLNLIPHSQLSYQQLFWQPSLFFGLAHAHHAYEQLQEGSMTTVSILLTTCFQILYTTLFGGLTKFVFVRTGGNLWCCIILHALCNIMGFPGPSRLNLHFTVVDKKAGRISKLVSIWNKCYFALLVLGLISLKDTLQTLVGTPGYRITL
TAAR1 antagonist – antagonists of human TAAR1 | Q96RJ0 | CHO RD-HGA16 TAAR1, Fluo-8 calcium fluorescence, antagonist | inhibition, % at 3 µM | actives 1.5% (n = 360,000);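 active = inhibition above a per-plate cutoff, the mean inhibition of test compounds on that plate plus 3 SD, cut at about 49% in these data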
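test system = CHO RD-HGA16 cells bearing hTAAR1 | replication = singlicate | controls = DMSO-only wells and EC80 β-PEA-stimulated wells | reagent = EC80 β-phenethylamine stimulus | read-out basis = percent inhibition of PEA-evoked calcium signal, max/basal emission ratio | schedule = seeding 17-24 h prior, 75-min 37 °C, 30-min RT dye loading | signal = kinetic Fluo-8 calcium fluorescence measurement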
VLA-4 mod pick – confirmation of allosteric modulators of human VLA-4 integrin | shares compounds with VLA-4 inh | U937 cells, HUTS-21 LIBS mAb binding, flow cytometry; LDV ligand present at threefold Kd | inhibition, % at 6.7 µM | actives 2% (n = 1,300); in the data active = inhibition above about 40%
Each line names hits and unclear results; the compound was inactive in the other large screens (follow-up assays come after a bar, where shown). Rows were chosen to be rich in hits. Some 2.6% of all compounds tested hit in one or more screens of this group.

CC(=O)[C@H]1CC[C@H]2[C@@H]3CC[C@H]4C[C@H](O)CC[C@]4(C)[C@H]3C(=O)C[C@]12C	Rce1 inhib active
CC1CC(C)CN(CC(=O)c2ccc(OC(F)F)cc2)C1 (stereo unspecified)	TAAR1 agonist 42
COc1ccc(C(=O)CN2CCCCC2)cc1	none
COc1cc(/C=C/c2nc3ccccc3c(=O)n2-c2ccc(O)cc2)ccc1O	TAAR1 antagonist 67
COC1CCCCC1NCCc1ccccc1 (stereo unspecified)	TAAR1 agonist 38
C[N+]1(C)C2CCC1CC(OC(=O)c1ccco1)C2 (stereo unspecified)	none
CN1CCN(c2ccc([N+](=O)[O-])c(Sc3nncn3C)c2)CC1	Rce1 inhib active
CC1=CC2OC3CC4OC(=O)C=CC=CC(=O)OCCC(C)C(O)C(=O)OCC2(CC1)C4(C)C31CO1 (stereo unspecified)	TAAR1 antagonist 89 (no result: VLA-4 inh, Platelet DG rel, Rce1 inhib)
Cc1ccc(S(=O)(=O)c2nc(-c3ccccc3Cl)oc2N(C)C2CCN(C)CC2)cc1	none (no result: Platelet DG rel, Rce1 inhib)
O=c1[nH]c2ccccc2n1C1CCN(C(c2cc3ccccc3o2)c2nnnn2-c2ccc3c(c2)OCCO3)CC1 (stereo unspecified)	TAAR1 antagonist 66 (no result: VLA-4 inh, Platelet DG rel, Rce1 inhib)
C=CC[N+]1(C)CC[C@]23c4c5ccc(O)c4O[C@H]2C(=O)CC[C@@]3(O)[C@H]1C5 (stereo partly specified)	Rce1 inhib active
C=C(C)C(Cc1c(OC)ccc(C(=O)/C=C/c2ccc(O)cc2)c1O)OO (stereo unspecified)	TAAR1 antagonist 54 (no result: Platelet DG rel, Rce1 inhib)
CC(=O)Nc1ccccc1C(=O)OCc1ccc(C(=O)c2ccccc2)cc1	none (no result: VLA-4 inh)
O=c1c2ccccc2[se]n1-c1ccccc1	TAAR1 agonist 41
CCCCCSc1cc(OC)c(CCN)cc1OC	TAAR1 agonist 41
C/C(=C\c1ccc(N(C)C)cc1)[N+](=O)[O-]	none
C=C(C=O)CC1CC(O)[C@]2(C)OC3C[C@@H]4OC5C[C@]6(C)O[C@]7(C)CCC8OC9C[C@]%10(C)OC(/C(C)=C\CO)C(O)CC%10OC9CC(C)C8OC7CC6O[C@]5(C)C/C=C\C4OC3CC2O1 (stereo partly specified)	none (no result: TAAR1 agonist, Platelet DG rel, Rce1 inhib, TAAR1 antagonist)
CCCCCCCSc1cc(OC)c(CCN(C)C)cc1OC	none
COc1cc(C2c3cc4c(c(O)c3CC3COC(=O)C32)OCO4)cc(OC)c1OC (stereo unspecified)	TAAR1 antagonist 50 (no result: VLA-4 inh, Platelet DG rel, Rce1 inhib)
CN1C[C@H](O)[C@H]2C[C@@H]1c1ccccc1O2	none (no result: VLA-4 inh, Platelet DG rel, Rce1 inhib)
C[C@]12CC[C@H](O)C[C@H]1CC[C@@H]1[C@@H]2C[C@@H](O)[C@]2(C)[C@@H](C3=CC(=O)OC3)CC[C@]12O	VLA-4 inh 51 (no result: Platelet DG rel, Rce1 inhib) | VLA-4 mod pick inactive
CC(=O)Nc1ccccc1C(=O)OCc1cccc(F)c1	VLA-4 inh 56
CC(C)S(=O)(=O)N1Cc2ccc(Br)cc2-n2nncc2C1	none (no result: VLA-4 inh, Platelet DG rel, Rce1 inhib)
COC(=O)C1=C(c2ccc(F)cc2OCc2ccccc2)C[C@@H]2CC[C@H]1N2C(=O)NCc1ccc(C)cc1	TAAR1 antagonist 60 (no result: Platelet DG rel, Rce1 inhib)
CC1(C)CCCN1CCC(C(N)=O)(c1ccccc1)c1ccccc1	none (no result: VLA-4 inh, Platelet DG rel, Rce1 inhib)
COc1ccc(-n2c(/C=C/c3ccc(O)c(O)c3)nc3ccccc3c2=O)cc1	TAAR1 antagonist 50
O=P(OCCCl)(OCCCl)OCCCl	none (no result: VLA-4 inh, Platelet DG rel, Rce1 inhib)
C=C(C=O)C[C@@H]1C[C@H](O)C2OC3C[C@]4(C)OC5/C=C\CC6OC7C(CC=CCC6OC5CCCC4OC3CC2O1)OC1CC2OC3CC(=O)OC3C[C@@H](C)C[C@@]2(C)OC1C[C@@H]7C (stereo partly specified)	VLA-4 inh 60 (no result: TAAR1 agonist, TAAR1 antagonist) | VLA-4 mod pick 67
N#Cc1ccc2nc(-c3ccc(CN4CCC(n5c(=O)[nH]c6ccccc65)CC4)cc3)c(-c3ccccc3)nc2c1	TAAR1 antagonist 61 (no result: VLA-4 inh, Platelet DG rel, Rce1 inhib)
COc1ccc(/C=N\N=C(N)N)cc1	none
Nc1ncnc2c1ncn2[C@@H]1O[C@H](COP(=O)(O)CP(=O)(O)O)[C@@H](O)[C@H]1O	none (no result: VLA-4 inh, Platelet DG rel, Rce1 inhib)
C[C@@]12CC[C@@H](c3cc4c(cc3C1)OCO4)N2c1ccccc1	none (no result: VLA-4 inh, Platelet DG rel, Rce1 inhib)
CCNC(=O)[C@H]1O[C@@H](n2cnc3c(N)ncnc32)[C@H](O)[C@@H]1O	Platelet DG rel 84
CCN1/C(=C/C=C/C2=[N+](CC)c3ccccc3C2(C)C)C(C)(C)c2ccccc21	TAAR1 agonist 263, TAAR1 antagonist 106 (no result: VLA-4 inh, Platelet DG rel, Rce1 inhib)
COC1CC2C=C(C)C=CC=CC(=O)NC(c3ccccc3)CC=CCCC(O)CC(=O)C2=C1O (stereo unspecified)	TAAR1 antagonist 84 (no result: VLA-4 inh, Platelet DG rel, Rce1 inhib)
CCCCn1c(=O)c(C(=O)Nc2ncccc2C)c(O)c2ccccc21	TAAR1 agonist 55
Cc1nnc2ccc(-c3cccc(C(F)(F)F)c3)nn12	VLA-4 inh 63 | VLA-4 mod pick inactive
Brc1cccc(CNCCc2ccc3c(c2)OCO3)c1	none
CN(C)c1ccc(/C=C/[N+](=O)[O-])cc1	TAAR1 agonist 40
O=C(c1ccccc1)N1Cc2cc(Br)ccc2-n2nncc2C1	none (no result: VLA-4 inh, Platelet DG rel, Rce1 inhib)
CCN(CC)c1ccc(CNCCc2ccccc2F)cc1	TAAR1 agonist 40
CC(=O)N(C)C1=Nc2ccc(Cl)cc2C(c2ccccc2)=[N+]([O-])C1	none (no result: VLA-4 inh, Platelet DG rel, Rce1 inhib)
COc1ccc(-n2nnnc2C(c2cc3ccccc3o2)N2CCC(n3c(=O)[nH]c4ccccc43)CC2)cc1 (stereo unspecified)	TAAR1 antagonist 51 (no result: VLA-4 inh, Platelet DG rel, Rce1 inhib)
Cc1ccc(CNCCc2ccccc2F)cc1	none
NC(N)=N/N=C/c1ccc(N(c2ccccc2)c2ccccc2)cc1	TAAR1 agonist 77
CCC(CO)(C(=O)OC1CC2CCC(C1)N2C)c1ccccc1 (stereo unspecified)	none
COc1cc(C(=O)OC2C[C@H]3CC[C@@H](C2)N3C)ccc1O (stereo partly specified)	none | VLA-4 mod pick inactive
O=c1c2ccccc2nc(/C=C/c2ccc3c(c2)OCO3)n1-c1ccccc1	none
CC1(C)C[C@H]2C=C(C=O)[C@]3(C=O)C[C@]3(C)[C@H]2C1	VLA-4 inh 65 | VLA-4 mod pick 48
COc1ccc(NP(=O)(Oc2ccccc2OC)Oc2ccccc2OC)cc1	TAAR1 antagonist 59
CC(C)(C)n1nnnc1C(CCc1ccccc1)N1CCC2(CC1)C(=O)NCN2c1ccccc1 (stereo unspecified)	none (no result: VLA-4 inh, Platelet DG rel, Rce1 inhib)
CC(=O)OCC(=O)[C@H]1CC[C@H]2[C@@H]3CC[C@H]4C[C@H](O)CC[C@]4(C)[C@H]3C(=O)C[C@]12C	none (no result: Platelet DG rel, Rce1 inhib)
COc1ccc(C(c2nnnn2-c2ccc(OC)cc2)N2CCC(n3c(=O)[nH]c4ccccc43)CC2)cc1 (stereo unspecified)	none (no result: VLA-4 inh, Platelet DG rel, Rce1 inhib)
COC(=O)CC1=C(C(=O)OC)C2(C(=O)Nc3c(C)cccc32)C(C#N)=C(N)O1 (stereo unspecified)	VLA-4 inh 107 | VLA-4 mod pick inactive

Assay outcomes as filed in PubChem.
